ChEMBL document CHEMBL4177756, “Small Molecule Neuropilin-1 Antagonists Combine Antiangiogenic and Antitumor Activity with Immune Modulation through Reduction of Transforming Growth Factor Beta (TGFβ) Production in Regulatory T-Cells” (J Med Chem, 2018)
Activity calls are given as the source filed them. The rule behind the calls is not given here.

How the values were obtained:
[1] = target: T1, Neuropilin-1 (Homo sapiens, UniProt O14786); experiment: Binding affinity to N-terminal His6-tagged recombinant human NRP1-b1 domain expressed in Escherichia coli Rosetta Gami 2 (DE3) pLysS cells by SPR method
T1 sequence (O14786 whole entry, the tested form may be a part): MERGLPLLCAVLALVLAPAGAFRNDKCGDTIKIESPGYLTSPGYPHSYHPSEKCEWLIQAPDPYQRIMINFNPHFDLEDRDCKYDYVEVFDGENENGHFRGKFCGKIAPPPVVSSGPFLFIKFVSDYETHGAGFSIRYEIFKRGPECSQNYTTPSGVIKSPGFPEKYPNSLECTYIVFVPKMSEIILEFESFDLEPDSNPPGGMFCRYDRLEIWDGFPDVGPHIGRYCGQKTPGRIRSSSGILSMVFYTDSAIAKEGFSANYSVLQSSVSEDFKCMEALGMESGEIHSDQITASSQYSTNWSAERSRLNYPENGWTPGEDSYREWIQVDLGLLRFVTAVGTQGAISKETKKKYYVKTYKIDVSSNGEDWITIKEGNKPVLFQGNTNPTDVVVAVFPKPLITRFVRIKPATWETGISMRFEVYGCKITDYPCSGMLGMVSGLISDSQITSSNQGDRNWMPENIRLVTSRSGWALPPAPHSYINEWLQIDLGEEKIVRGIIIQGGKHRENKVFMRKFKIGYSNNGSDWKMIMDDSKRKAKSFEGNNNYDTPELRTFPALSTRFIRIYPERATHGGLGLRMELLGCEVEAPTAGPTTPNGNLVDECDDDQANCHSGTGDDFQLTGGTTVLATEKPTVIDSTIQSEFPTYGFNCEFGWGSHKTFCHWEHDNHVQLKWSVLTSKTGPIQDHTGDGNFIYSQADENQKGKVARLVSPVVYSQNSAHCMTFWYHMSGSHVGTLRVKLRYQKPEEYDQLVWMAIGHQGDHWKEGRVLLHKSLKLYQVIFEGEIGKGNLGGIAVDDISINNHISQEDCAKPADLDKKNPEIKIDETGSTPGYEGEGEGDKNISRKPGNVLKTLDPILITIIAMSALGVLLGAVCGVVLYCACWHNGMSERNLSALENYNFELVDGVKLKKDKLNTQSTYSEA
How it was run: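 Human NRP1-b1 (residues 273–427, His6-tagged) was amine-coupled to a CM5 chip at high and low density; an unmodified spot served as reference. Runs were at 25 °C in PBS with 0.05% P20 and 3% DMSO. Compound was tested as 2-fold dilutions from 16 µM to 31 nM with 60 s injections. KD was taken from steady-state responses, DMSO-corrected; mean ± SD of the two surfaces.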

[2] = target: T1, Neuropilin-1; experiment: Binding affinity to N-terminal His6-tagged recombinant human NRP1-b1 domain expressed in Escherichia coli Rosetta Gami 2 (DE3) pLysS cells at 200 uM treated every 2 mins by ITC method
[3] = target: T1, Neuropilin-1; experiment: Inhibition of biotinylated VEGF-A binding to N-terminal His6-tagged recombinant human NRP1-b1 domain expressed in Escherichia coli Rosetta Gami 2 (DE3) pLysS cells after 2 hrs
[4] = target: T1, Neuropilin-1; experiment: Inhibition of biotinylated VEGF-A binding to human NRP1 expressed in human DU145 cells after 2 hrs; assay type: cell-based
[5] = target: T2, Neuropilin-2 (Homo sapiens) (UniProt O60462); experiment: Binding affinity to His6-tagged recombinant human NRP2 at 62.5 to 1000 nM treated for 60 secs by SPR method
T2 sequence (whole entry): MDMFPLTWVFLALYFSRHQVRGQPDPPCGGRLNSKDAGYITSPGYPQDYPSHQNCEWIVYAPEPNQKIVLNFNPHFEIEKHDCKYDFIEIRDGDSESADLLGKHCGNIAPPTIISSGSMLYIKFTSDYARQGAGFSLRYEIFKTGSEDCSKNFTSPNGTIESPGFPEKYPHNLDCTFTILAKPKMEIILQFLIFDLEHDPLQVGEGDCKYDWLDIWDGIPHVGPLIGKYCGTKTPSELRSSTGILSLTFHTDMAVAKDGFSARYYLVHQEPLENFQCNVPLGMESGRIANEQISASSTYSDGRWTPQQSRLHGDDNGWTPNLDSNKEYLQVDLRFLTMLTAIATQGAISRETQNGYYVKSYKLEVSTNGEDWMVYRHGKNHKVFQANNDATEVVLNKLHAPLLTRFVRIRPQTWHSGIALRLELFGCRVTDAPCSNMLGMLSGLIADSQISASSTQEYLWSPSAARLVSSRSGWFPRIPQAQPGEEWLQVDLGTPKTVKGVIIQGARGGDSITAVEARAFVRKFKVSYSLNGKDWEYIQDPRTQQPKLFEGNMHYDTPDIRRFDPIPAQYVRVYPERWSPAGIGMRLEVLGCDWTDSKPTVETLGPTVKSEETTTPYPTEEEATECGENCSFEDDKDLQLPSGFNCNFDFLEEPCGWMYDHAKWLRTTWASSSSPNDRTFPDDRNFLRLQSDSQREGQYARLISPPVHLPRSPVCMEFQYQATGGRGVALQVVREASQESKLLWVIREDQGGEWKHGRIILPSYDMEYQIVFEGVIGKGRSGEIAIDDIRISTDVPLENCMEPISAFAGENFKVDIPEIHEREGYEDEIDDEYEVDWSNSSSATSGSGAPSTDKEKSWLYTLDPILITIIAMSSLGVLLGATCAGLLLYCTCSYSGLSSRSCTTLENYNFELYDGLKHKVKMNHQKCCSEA

[6] = system: Mus musculus; experiment: Half life in BALB/c mouse at 2 mg/kg, iv administered as bolus dose by LC-MS method; assay type: ADME, organism-based; details: in vivo
How it was run: (§1)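 Female BALB/c mice, 6–8 weeks old, received 2 mg/kg as a tail-vein bolus formulated in 7.5% DMSO. Blood was taken by cardiac puncture at 5, 15, 30, 60, 180 and 240 min. Plasma was separated by centrifugation, snap-frozen and assayed by LC-MS/MS with electrospray ionization.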

[7] = system: Mus musculus; experiment: Tmax in BALB/c mouse at 2 mg/kg, iv administered as bolus dose by LC-MS method; assay type: ADME, organism-based; details: in vivo; how it was run: as §1
[8] = system: Mus musculus; experiment: Cmax in BALB/c mouse at 2 mg/kg, iv administered as bolus dose by LC-MS method; assay type: ADME, organism-based; design: dose 2 mg/kg, route intravenous; details: in vivo; how it was run: as §1
[9] = system: Mus musculus; experiment: AUC (infinity) in BALB/c mouse at 2 mg/kg, iv administered as bolus dose by LC-MS method; assay type: ADME, organism-based; design: dose 2 mg/kg, route intravenous, time infinity; details: in vivo; how it was run: as §1
[10] = system: Mus musculus; experiment: Volume of distribution in BALB/c mouse at 2 mg/kg, iv administered as bolus dose by LC-MS method; assay type: ADME, organism-based; details: in vivo; how it was run: as §1
[11] = target: T1, Neuropilin-1; experiment: Inhibition of VEGF-A-stimulated NRP1-mediated VEGFR2 phosphorylation at Tyr1175 in HUVEC at 30 uM preincubated for 30 mins followed by VEGFA stimulation measured after 10 mins by immunoblot method relative to control; assay type: cell-based
How it was run: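 Confluent HUVECs serum-starved 16 h in 0.5% serum, preincubated 30 min with 3, 10 or 30 µM compound, 0.1% DMSO or medium, then 1 ng/mL VEGF-A for 10 min. RIPA lysates were immunoblotted. Densitometry of pVEGF-R2/KDR was normalised to total VEGF-R2/KDR, from three independent experiments, means ± SEM.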

[12] = system: HUVEC; experiment: Antimigratory activity in HUVEC at 30 uM after 4 hrs by transwell assay; assay type: functional, cell-based; details: Homo sapiens
How it was run: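 HUVECs (1.5×10^5 per well, serum-free EBM) were placed in upper inserts with 8 µm pores. The bottom chamber held serum-free medium with 25 ng/mL VEGF-A, 0.1% DMSO, 30 μM compound, or VEGF-A plus compound. After 4 h at 37 °C, cells that migrated were stained and counted in three random fields; five independent experiments.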

[13] = system: HUVEC; experiment: Antimigratory activity in VEGFA-induced HUVEC at 30 uM after 4 hrs by transwell assay relative to control; assay type: functional, Homo sapiens
How it was run: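 Transwell chemotaxis used 8 µm pore PET inserts. The bottom chamber held serum-free medium with or without 25 ng/mL VEGF-A, 0.1% DMSO, or 30 µM compound. HUVECs in serum-free EBM were added to the top chamber and incubated at 37 °C for 4 h. Non-migrated cells were removed, and membranes were fixed and stained. Migrated cells were counted in three random fields per well across five independent experiments, reported as mean ± SEM.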

[14] = system: HUVEC; experiment: Antimigratory activity in HUVEC assessed as delay in VEGFA-induced wound closure at 30 uM after 5 days; assay type: functional, cell-based; details: Homo sapiens
How it was run: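 HUVECs were starved overnight in 1% EBM, then wounded at 95% confluence. Wells received 1% EGM with 0.1% DMSO, 25 ng/mL VEGF-A and/or 30 μM compound. Migration into the wound was imaged every 2 h by live-cell imaging. Three independent experiments, 12 replicates per treatment.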

[15] = system: HUVEC; experiment: Antiangiogenic activity in HUVEC co-cultured with HDF assessed as inhibition of number of VEGFA-induced branch points in tubular networks at 30 uM after 4 days by immunofluorescence method relative to control; assay type: functional; details: Homo sapiens, 96 h
How it was run: (§2)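 HDF were grown to confluence in 24-well plates and 10000 HUVECs were seeded on top in endothelial growth medium with 1% FBS. Cocultures received 0.1% DMSO, VEGF 25 ng/mL, 30 μM compound, or compound plus VEGF, for 4 days at 37 °C. They were ethanol-fixed and stained for von Willebrand factor. Branch points, network area and length were scored in four fields per well; three independent experiments.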

[16] = system: HUVEC; experiment: Antiangiogenic activity in HUVEC co-cultured with HDF assessed as inhibition of VEGFA-induced tubular network length at 30 uM after 4 days by immunofluorescence method relative to control; assay type: functional; details: Homo sapiens, 96 h; how it was run: as §2
[17] = system: Aorta; experiment: Antiangiogenic activity in wild type C57Bl/6 mouse aortic ring assessed as inhibition of VEGFA-induced vessel sprouting at 30 uM after 7 days relative to control; assay type: functional
How it was run: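 Thoracic aortas from female wild-type C57Bl/6 mice were cut into 0.5 mm rings, serum-starved overnight, and embedded in rat-tail type 1 collagen. Rings were cultured in OptiMEM with 2.5% FBS containing 0.1% DMSO, 25 ng/mL VEGF-A and/or 30 μM compound at 37 °C for 7 days, with medium changed on days 3 and 5. They were then fixed and stained with isolectin B4 and SMA, and sprout area was quantified by image analysis.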

[18] = species: Homo sapiens; experiment: Antiinvasive activity in VEGFA-induced NRP1 expressing human A375P spheroids at 30 uM after 7 days; assay type: functional
[19] = species: Homo sapiens; experiment: Antiinvasive activity in NRP1 expressing human A375P spheroids at 30 uM after 7 days; assay type: functional
[20] = species: Mus musculus; experiment: Immunomodulating activity in C57/Bl6 mouse Nrp1-positive Treg cells assessed as inhibition of glioma conditioned media-induced TGFbeta production at 500 nM preincubated for 2 hrs followed by glioma conditioned media challenge measured after 12 hrs by ELISA; assay type: functional
How it was run: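 CD4+ Nrp1+ splenic T cells from 6-week-old C57/Bl6 mice were plated at 200000 per well on anti-CD3ε with anti-CD28 and expanded 72 h. Cells were pretreated 2 h with DMSO or 500 nM compound. They were then given 50% conditioned medium from serum-starved GL261 cells, and TGFβ was measured by ELISA after 12 h.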

[21] = in vivo; details: mouse, iv, 2.5 mg/kg

SMILES: N=C(N)NCCC[C@H](NC(=O)c1sccc1NS(=O)(=O)c1cc(-c2ccc(CN)cc2)cc2c1OCC2)C(=O)O
- Kd [1]: 1320 nM
- Ka [2]: 4.14 ×10⁶ /M
- IC50 [3]: 609 nM
- IC50 [4]: 1600 nM
- Activity [5]: inactive
- t1/2 [6]: 257 min
- Tmax [7]: 4.8 min
- Cmax [8]: 1678 ng/mL
- AUC [9]: 2379 ng·h/mL
- Vd [10]: 4.39682 L/kg
- inhibition [11]: 50%
- Activity [12]: inactive
- Activity [13]: >60%
- Activity [14]: Active
- inhibition at 30 µM [15]: 41%
- inhibition at 30 µM [16]: 40%
- fold change (FC) [17]: 7
- Activity [18]: Active
- Activity [19]: inactive
- inhibition [20]: Active

SMILES: N=C(N)NCCC[C@H](NC(=O)c1sccc1NS(=O)(=O)c1cc(-c2cccc(CN3CCC(N4CCOCC4)CC3)c2)cc2c1OCC2)C(=O)O
- Kd [1]: 1380 nM

SMILES: N=C(N)NCCC[C@H](NC(=O)c1sccc1NS(=O)(=O)c1cc(-c2ccccc2CN2CCCCC2)cc2c1OCC2)C(=O)O
- Kd [1]: 2280 nM

SMILES: N=C(N)NCCC[C@H](NC(=O)c1sccc1NS(=O)(=O)c1cc(-c2ccccc2CN2CCC(C(N)=O)CC2)cc2c1OCC2)C(=O)O
- Kd [1]: 2050 nM

SMILES: N#CCC1CCN(Cc2ccccc2-c2cc3c(c(S(=O)(=O)Nc4ccsc4C(=O)N[C@@H](CCCNC(=N)N)C(=O)O)c2)OCC3)CC1
- Kd [1]: 1860 nM

SMILES: N=C(N)NCCC[C@H](NC(=O)c1sccc1NS(=O)(=O)c1cc(-c2cccc(CN3CCCCC3)c2)cc2c1OCC2)C(=O)O
- Kd [1]: 1170 nM

SMILES: N=C(N)NCCC[C@H](NC(=O)c1sccc1NS(=O)(=O)c1cccc2nsnc12)C(=O)O
- half-life [21]: 30 min

SMILES: N=C(N)NCCC[C@H](NC(=O)c1sccc1NS(=O)(=O)c1cc(-c2ccccc2CN)cc2c1OCC2)C(=O)O
- Kd [1]: 1870 nM

SMILES: N=C(N)NCCC[C@H](NC(=O)c1sccc1NS(=O)(=O)c1cc(-c2cccc(CN3CCC(C(N)=O)CC3)c2)cc2c1OCC2)C(=O)O
- Kd [1]: 1560 nM

SMILES: N=C(N)NCCC[C@H](NC(=O)c1sccc1NS(=O)(=O)c1cc(-c2cccc3c2CNC3)cc2c1OCC2)C(=O)O
- Kd [1]: 2470 nM

SMILES: CNC(=O)C1CCN(Cc2cccc(-c3cc4c(c(S(=O)(=O)Nc5ccsc5C(=O)N[C@@H](CCCNC(=N)N)C(=O)O)c3)OCC4)c2)CC1
- Kd [1]: 1330 nM

SMILES: N=C(N)NCCC[C@H](NC(=O)c1sccc1NS(=O)(=O)c1cc(-c2ccccc2CN2CCC(N3CCOCC3)CC2)cc2c1OCC2)C(=O)O
- Kd [1]: 1500 nM

SMILES: N#CCC1CCN(Cc2cccc(-c3cc4c(c(S(=O)(=O)Nc5ccsc5C(=O)N[C@@H](CCCNC(=N)N)C(=O)O)c3)OCC4)c2)CC1
- Kd [1]: 1410 nM

SMILES: N=C(N)NCCC[C@H](NC(=O)c1sccc1NS(=O)(=O)c1cc(-c2ccccc2)cc2c1OCC2)C(=O)O
- Kd [1]: 14400 nM

SMILES: CN(C)Cc1cccc(-c2cc3c(c(S(=O)(=O)Nc4ccsc4C(=O)N[C@@H](CCCNC(=N)N)C(=O)O)c2)OCC3)c1
- Kd [1]: 4520 nM
- t1/2 [6]: 40.8 min
- Tmax [7]: 4.8 min
- Cmax [8]: 1959.8 ng/mL
- AUC [9]: 564.44 ng·h/mL
- Vd [10]: 1.05261 L/kg

SMILES: N=C(N)NCCC[C@H](NC(=O)c1sccc1NS(=O)(=O)c1cc(-c2ccc3c(c2)CNC3)cc2c1OCC2)C(=O)O
- Kd [1]: 2170 nM

SMILES: N=C(N)NCCC[C@H](NC(=O)c1sccc1NS(=O)(=O)c1cc(-c2cccc(CN3CCOCC3)c2)cc2c1OCC2)C(=O)O
- Kd [1]: 3760 nM

SMILES: CNC(=O)C1CCN(Cc2ccccc2-c2cc3c(c(S(=O)(=O)Nc4ccsc4C(=O)N[C@@H](CCCNC(=N)N)C(=O)O)c2)OCC3)CC1
- Kd [1]: 3020 nM

SMILES: N=C(N)NCCC[C@H](NC(=O)c1sccc1NS(=O)(=O)c1cc(-c2cccc(CN)c2)cc2c1OCC2)C(=O)O
- Kd [1]: 2440 nM
